Experimental data: the EternaBench riboswitch data

System: MS2 coat protein
Assay: apparent Kd, MS2 coat protein; higher = weaker binding; RNA-MaP array; FMN 200 µM where present
Outline: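 On Illumina sequencing-chip clusters, designs were transcribed by stalled E. coli RNA polymerase and titrated with SNAP-549-labelled MS2 coat protein (0.7 or 1.5 nM, doubling to 3 µM), without and then with constant ligand, in 100 mM Tris-HCl pH 7.5, 80 mM KCl, 4 mM MgCl2, BSA, DTT, yeast tRNA and Tween-20. Apparent Kd is the median of filtered per-cluster curve fits to green signal normalised to red-channel RNA signal and control-cluster median Fmax.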

[1] = designed as: ON switch for flavin mononucleotide, no ligand
[2] = ligand present: flavin mononucleotide, designed as: ON switch for flavin mononucleotide
[3] = designed as: OFF switch for flavin mononucleotide, no ligand
[4] = ligand present: flavin mononucleotide, designed as: OFF switch for flavin mononucleotide

CGCUAAGAUGGGUUUAAUGGAGCAUAGGAUAUGCUUGUACAUGAGGAUCACCCAUGUAAUAUUGUGCAGAAGGGUGCAUUUGCG
apparent Kd [1]: 126 nM
apparent Kd [2]: 75.1 nM

AAUCCACAUGAGGAUCACCCAUGUCAGGAUAUCGCGCGCGCGGUUUCGGUCGCGCGCGCGAGAAGGGACGGCUG
apparent Kd [3]: 28.8 nM
apparent Kd [4]: 51.7 nM

CGCAAGUCAGGAUAUUCGACUGGUAAAUCAGUGGAUCAGUAGGAGAAGGGACAUGAGGAUCACCCAUGUUUGUA
apparent Kd [3]: 27.8 nM
apparent Kd [4]: 30 nM

GUGCGAGUGCCACAGGAUAUACGUGGAUCGACAUGAGGAUCACCCAUGUAUAUCCUAAUAAUUGCGUAGAAGGGUGGUCAGUCGG
apparent Kd [1]: 786 nM
apparent Kd [2]: 289 nM

AUGUUGCGAGGAUAUAUUUACUGGUUGUUGUUUGGUUGGGAACAUGAGGAUCACCCAUGUAGAAGGUGCAUAAC
apparent Kd [3]: 54.5 nM
apparent Kd [4]: 49.9 nM

AAUAAGUGAGGAUAUACGUCUGGACCCGGGAGGGCUAUAUAACAUGAGGAUCACCCAUGUAGAAGGCACAAUAA
apparent Kd [3]: 13.9 nM
apparent Kd [4]: 15.9 nM

GCAUCACAUGAGGAUCACCCAUGUCUUCGGAGUCGAGGAUAUGGUCACUGUAAACAGUGGCCAGAAGGCGAGGUGC
apparent Kd [1]: 67.6 nM
apparent Kd [2]: 38.3 nM

AAAAAGCGAGGAUAUGCGGGCGGGUGCGGCCAGCCGAUGUGACAUGAGGAUCACCCAUGUAGAAGGCGCAAAAA
apparent Kd [3]: 12.3 nM
apparent Kd [4]: 15.1 nM

ACUAAACGAGGAUAUACUAACAAACCUCAAACAUACAUCAAACAUGAGGAUCACCCAUGUAGAAGGCGUAAACU
apparent Kd [3]: 37.6 nM
apparent Kd [4]: 17.6 nM

UGGUACUACGGAGGAUAUCAUGUAGAUACAUGAGGAUCACCCAUGUCGUACGAGAGUACGGAGAUUGAGAAGGCCGUAGUACCU
apparent Kd [1]: 30.5 nM
apparent Kd [2]: 15.1 nM

UAAAUUAACAAGAAGGCUAACAUGAGGAUCACCCAUGUUGUACAUGGAUAUAGAGGAUAUUGCUAAUAAUUAUUUAUCAUAAUU
apparent Kd [3]: 24.4 nM
apparent Kd [4]: 20.1 nM

CAGGUCUGAGGAUAUCCAUCCUCCUACAUGAGGAUCACCCAUGUUUCCCUCUGGGUUUUCGGAGAAGGCAGUUUUU
apparent Kd [3]: 749 nM
apparent Kd [4]: 525 nM

UGUCGGAAGUAGAAGGGUAUGACAUGAGGAUCACCCAUGUGAUUUGGGUAUACAGGAUAUGCUUAUAUAUAUGAUUAAAUUAUU
apparent Kd [3]: 451 nM
apparent Kd [4]: 248 nM

UUUAAGUCAGGAUAUCGUUAAUUUAAUUAUUUGUUUUAGUUCGAGAAGGGACAUGAGGAUCACCCAUGUAAUUU
apparent Kd [3]: 38.8 nM
apparent Kd [4]: 41.8 nM

GGUACCAUCACAGGAUAUGCUUUCCUUUGGGAAGCAGAAGGGUGUAACAUGAGGAUCACCCAUGUGGUGCCAGGGCGUGAGCCU
apparent Kd [1]: 216 nM
apparent Kd [2]: 16 nM

ACAAAAGUUGAUCCUCGCUACAUGAGGAUCACCCAUGUAAUGGAGGAUAUGCAGCAACAAAACUCGCAGAAGGCCAUUUGCUGG
apparent Kd [3]: 52.5 nM
apparent Kd [4]: 30.5 nM

UUAUUCUAUAUAGGAUAUUGAUGCAAUUUACCUCAAGAAGGAUAUACAUGAGGAUCACCCAUGUUGGAUAGGGUUAGUUUGUUU
apparent Kd [1]: 79.4 nM
apparent Kd [2]: 76.5 nM

CCACUCUAUGCAGGAUAUCGAGCCUGGGCCUUAUUUUUUGUAAACAUGAGGAUCACCCAUGUCUUCGAGAAGGGCAUAACAACG
apparent Kd [3]: 178 nM
apparent Kd [4]: 241 nM

UUAAUUAUACAAGGAUAUCUAUUGUUAUUUCGACUUACAUGAGGAUCACCCAUGUUAAUAUAUUUAGAGAAGGUGUAUUUUCAG
apparent Kd [1]: 86.8 nM
apparent Kd [2]: 36.5 nM

UAUAUUAUUAUAGGAUAUGGAUAUGAUGCAUAUCCAGAAGGGUGAUUAUAAUAUAUUCUGUACAUGAGGAUCACCCAUGUUUAU
apparent Kd [1]: 258 nM
apparent Kd [2]: 75.9 nM

UCAUGGUAGCAGGAUAUGCUUGUAAUUUUUUAUGCAGAAGGGCUUACAUGAGGAUCACCCAUGUGUUAGGUCUA
apparent Kd [3]: 43.4 nM
apparent Kd [4]: 66.2 nM

GUCGGAUGUAUAGGAUAUCGACUGGAAUACAGUCGAGAAGGAUACAUGAGGAUCACCCAUGUAAUAAUAAUAAUAAUAACCGAC
apparent Kd [3]: 12.5 nM
apparent Kd [4]: 24 nM

AAGUAGUGAGGAUAUACAUGGAUAUACAUUCAUGUGGACCUACAUGAGGAUCACCCAUGUAGAAGGCACUAAUA
apparent Kd [3]: 33.8 nM
apparent Kd [4]: 28.6 nM

GCCUUAUCGGUCAGGAUAUACACCCGUCACUCCUUGUAGAAGGGACAUGAGGAUCACCCAUGUACAUUACAUUG
apparent Kd [3]: 31.3 nM
apparent Kd [4]: 28.1 nM

CUUUUGUGAGGAUAUCAGUAGUAUAAAAUUAAAAUUACUACUGAGAAGGCACAUGAGGAUCACCCAUGUUCCUC
apparent Kd [3]: 35.2 nM
apparent Kd [4]: 201 nM

AAGUCUGGACGAGGAUAUCAGUUGUAUCUAGCAUCAACAUGAGGAUCACCCAUGUUGCAAUAGGGUGAGAAGGCGUUUGGGCAA
apparent Kd [1]: 150 nM
apparent Kd [2]: 20.6 nM

CACGUCCUCACAGGAUAUGCUGGACUUUGUCCAGCAGAAGGGUGAAAACAUGAGGAUCACCCAUGUAGGACGUGUAUAUUUAAU
apparent Kd [1]: 1020 nM
apparent Kd [2]: 125 nM

UCGUGAAUAGAGGAUAUAUUAAUAUUUAAAACAAUAGAAGGCUAAACAUGAGGAUCACCCAUGUAAAUGGUUUU
apparent Kd [3]: 28.1 nM
apparent Kd [4]: 116 nM

ACGGCACAUGAGGAUCACCCAUGUGCCGAGAGGCGAGGAUAUCGAAAAAAAAAAAAAAAACGAGAAGGCGCGAGAA
apparent Kd [1]: 16.5 nM
apparent Kd [2]: 14.4 nM

CCAUGCGGAUGAGGAUAUUCAUCUAUGAGGAUAGAAGAAGGCAUACAUGAGGAUCACCCAUGUAUACGCAUGAGGAUCCCUUAC
apparent Kd [3]: 24 nM
apparent Kd [4]: 26 nM

ACAUACAUUCGAGGAUAUCGGUGAUUAAUAAUACGAGAAGGCGAUUUAAGGCAUAAAGCCUUAGACAUGAGGAUCACCCAUGUA
apparent Kd [1]: 97.9 nM
apparent Kd [2]: 43.8 nM

GUGAGUAGUCAGGAUAUGCUGUACAAAAGUACAGCAGAAGGGAUUACAUGAGGAUCACCCAUGUUUACUUCAUG
apparent Kd [3]: 73.1 nM
apparent Kd [4]: 279 nM

AUAUGUGUCGAGAAGGGCUCACGUAACGGAACAGCAGGAUAUCGACAUGAGGAUCACCCAUGUCGGAACGAACGGAUCUUUACU
apparent Kd [3]: 7.22 nM
apparent Kd [4]: 8.53 nM

GUAUGAGCGAUAGGAUAUACUGAGAUUGAAUGGGUAGAAGGAUUUCUUGUGGGAAAGACAUGAGGAUCACCCAUGUCACGGACC
apparent Kd [1]: 291 nM
apparent Kd [2]: 148 nM

AAAACAUGAGGAUCACCCAUGUAAAGAACGCUUAAUAGAUCUGAGGAUAUACUAGAAUUUACGUAGUAGAAGGCAGUGGGUACA
apparent Kd [1]: 31.3 nM
apparent Kd [2]: 25.3 nM

GCUCUAUGCUAGAAGGCGUGAAACAUGAGGAUCACCCAUGUCAGAGAUAUGAGGAUAUAGCAUAGAGCAAAAGACGGAAACGUC
apparent Kd [1]: 13.4 nM
apparent Kd [2]: 5.41 nM

GGGUACAUCGGAGGAUAUCAUGUAGACACAUGAGGAUCACCCAUGUCGAUGGAGACAUCGGAGAUUGAGAAGGCCGAUGUACCG
apparent Kd [1]: 435 nM
apparent Kd [2]: 23.9 nM

GGGAUGUCAGGAUAUCCAAAAGUCUGCCAAUACAGCAGACAGGAGAAGGGACAUGAGGAUCACCCAUGUAAAGA
apparent Kd [3]: 39.5 nM
apparent Kd [4]: 107 nM

AACAGCUCGUCAGGAUAUAUUUACUUAUAUUGUAUUUAUGUACAUGAGGAUCACCCAUGUUGUUAGUAGAAGGGACGAGCUGAA
apparent Kd [3]: 7.42 nM
apparent Kd [4]: 7.32 nM

AGCAUGCUAGGAUAUACGGGACAUUAGGGUUCGUUGUGUGGACAUGAGGAUCACCCAUGUAGAAGGAGCGUGCA
apparent Kd [3]: 86.6 nM
apparent Kd [4]: 374 nM

AGAUUGAAUGAGGAUAUCGAAGCGGGUACGAAGCGAGAAGGCAUGACAUGAGGAUCACCCAUGUAGUGUGGGUU
apparent Kd [3]: 465 nM
apparent Kd [4]: 435 nM

GAUUCACAUGAGGAUCACCCAUGUGAGGAUAUAGUGCAGGAGGUGAAUGUCCACCUCUCUAGAAGGCACACGGG
apparent Kd [3]: 22.3 nM
apparent Kd [4]: 23.6 nM

UUUGAAUAGGUAGGAUAUACAUACAUUCCUACAUUACUAACAUGAGGAUCACCCAUGUAUACAUUGUAGAAGGACCAGAUUGAU
apparent Kd [3]: 26.1 nM
apparent Kd [4]: 23.9 nM

GCGCAAGCAUGAGGAUAUGUAUUAAAUAAUAAUACAGAAGGCAUGUCAAAUGACAUGAGGAUCACCCAUGUUGGCAAACUGCGC
apparent Kd [1]: 46.4 nM
apparent Kd [2]: 13 nM

AGACUGAAGCAAGGAUAUUGUAAGGUUAUCGUACAAGAAGGUGCUGUUUAUGUCUCUUUACAUGAGGAUCACCCAUGUUUUUAA
apparent Kd [1]: 22.2 nM
apparent Kd [2]: 23.5 nM

AAUUACAGAUAAGGAUAUUGACAUGAGGAUCACCCAUGUAUUUGGGAAUGUUUACUGAAUUCUUACGAGAAGGUAUACGUACUU
apparent Kd [3]: 123 nM
apparent Kd [4]: 87 nM

GUGCCUUGGGAGAAGGUUAUUAGCAAAGCUAUUAAAGGAUAUUCAUACCGGAAACGGACAUGAGGAUCACCCAUGUGGCACAAA
apparent Kd [1]: 1630 nM
apparent Kd [2]: 122 nM

GCUCCUCGAGUUAGGAUAUGUCGGCUAUCUAAAUGAUAGAAGGGACAUGAGGAUCACCCAUGUCACGGGAUUGA
apparent Kd [3]: 56.7 nM
apparent Kd [4]: 58.7 nM

UUUCUCGGCGAGAAGGGAGUACAUGAGGAUCACCCAUGUGGUCCAUGGAGCUCAGGAUAUCGCGAGGUCGAUGUCGACGGAGUA
apparent Kd [3]: 127 nM
apparent Kd [4]: 231 nM

UCUCGAUGUGUAGGAUAUCUGAUUACUAUGACAAGAGAAGGGCACAUGAGGAUCACCCAUGUGGAGGACCACUGGUUCAGAUUA
apparent Kd [3]: 31.2 nM
apparent Kd [4]: 49.3 nM

ACAUGAGGAUCACCCAUGUAUUACAUGGUUAUGUUUAUUAACAGAAGGCGAAAUUACCACUUGAUCGAGGAUAUGUAUUCAAUU
apparent Kd [3]: 73 nM
apparent Kd [4]: 59.7 nM

AAUAUAAGAGCUGGUCUCAAAAGAACAUGAGGAUCACCCAUGUAGGAUAUCAGCACGAUAAGUGCUGAGAAGGACAUCCAGCUC
apparent Kd [3]: 14.5 nM
apparent Kd [4]: 18.6 nM

UGUAUAUAGGCAGGAUAUACAUGAAUAUAUAUGAUGUAGUAUGAUGUAACAUGAGGAUCACCCAUGUAGAAGGGCCAGUAUAUA
apparent Kd [3]: 45.3 nM
apparent Kd [4]: 129 nM

GUAGCAUACCAAGGAUAUUCAGGGCUUGGAUAGACAUGAGGAUCACCCAUGUGGCGAAAGUCUAGGGAGAAGGUGGAAUGCUAC
apparent Kd [1]: 16.8 nM
apparent Kd [2]: 15.1 nM

GGGAAUAAACCCGUCUCCGCCCAACCAGAAGGGCACGAUAAUAUUACAUGAGGAUCACCCAUGUUGCAGGAUAUGGUGGGCCUC
apparent Kd [1]: 180 nM
apparent Kd [2]: 76.9 nM
